In ChEMBL document CHEMBL5357044, “Discovery of a dual-acting inhibitor of interleukin-1β and STATs for the treatment of inflammatory bowel disease” (RSC Med Chem, 2024):
Activity calls are given as the source filed them. No cut-off for these calls is given here.

Tests used:
[1] = target: T1, Interferon-inducible protein AIM2 (Mus musculus) (UniProt Q91VJ1); assay: Inhibition of AIM2 inflammasome activation in mouse BMDM cells assessed as reduction in LPS-stimulated IL-1beta level at 50 to 200 nM pretreated for 1 hr followed by poly(dA/dT) treatment for 4 hrs by ELISA; type: cell-based; conditions: dose 50-200 nM, time 5.0 hrs
T1 sequence (whole entry): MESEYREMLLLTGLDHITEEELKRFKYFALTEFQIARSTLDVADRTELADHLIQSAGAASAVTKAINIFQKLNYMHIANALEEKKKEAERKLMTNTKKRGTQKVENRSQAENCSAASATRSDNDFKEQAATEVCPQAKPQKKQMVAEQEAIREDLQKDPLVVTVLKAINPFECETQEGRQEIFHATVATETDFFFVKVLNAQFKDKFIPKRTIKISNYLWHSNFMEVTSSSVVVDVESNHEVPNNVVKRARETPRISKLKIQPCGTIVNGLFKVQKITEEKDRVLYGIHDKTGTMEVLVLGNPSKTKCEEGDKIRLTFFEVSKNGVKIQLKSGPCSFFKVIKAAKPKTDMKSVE
In short: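 BMDMs (RPMI 1640, 10% FBS, Glutamax, 20 ng mL−1 M-CSF) primed with 0.5 μg mL−1 LPS for 3 h, then compound for 1 h. Stimulated 4 h with FLA-ST Ultrapure 2.5 μg mL−1 (NLRC4) or poly(dA/dT) 0.25 μg mL−1 (AIM2). IL-1β measured by ELISA.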

Colon [2] = assay: Downregulation of IL-6 level in colon tissue of DSS-induced ulcerative colitis mouse model at 0.2 to 0.6 mg/kg, ip treated every 72 hrs for 9 days by ELISA; type: functional, organism-based; conditions: dose 0.2-0.6 mg/kg, time 9.0 day
In short: (§1)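 Colitis induced with 2.5% DSS in drinking water on days 1–7, plain water days 8–9. Compound given i.p. at 0.2 and 0.6 mg kg−1 in 50% PEG300 on days 2, 5 and 8. Mice killed on day 9; colon tissue cytokines measured by ELISA. Mean ± s.e.m.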

Intestine [3] = assay: Anti-colitis activity against DSS-induced ulcerative colitis mouse model assessed as decrease in STAT-1 level in intestinal tissue at 0.2 to 0.6 mg/kg, ip treated every 72 hrs for 9 days by Western blot analysis; type: functional, organism-based; conditions: dose 0.2-0.6 mg/kg, time 9.0 day
In short: (§2)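 DSS model (2.5% in drinking water days 1–7, water days 8–9). Dosing was i.p. at 0.2 and 0.6 mg kg−1 in 50% PEG300 on days 2, 5, 8. Intestinal tissue taken at sacrifice on day 9. Lysed in RIPA with protease inhibitor and BCA-quantified, then run on SDS-PAGE/PVDF and probed for STAT1, STAT3, STAT5 and caspase-1. ECL detection.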

Colon [4] = assay: Downregulation of TNF-alpha level in colon tissue of DSS-induced ulcerative colitis mouse model at 0.2 to 0.6 mg/kg, ip treated every 72 hrs for 9 days by ELISA; type: functional, organism-based; conditions: dose 0.2-0.6 mg/kg, time 9.0 day; in short: as §1
[5] = target: NACHT, LRR and PYD domains-containing protein 3 (Mus musculus) (UniProt Q8R4B8); assay: Inhibition of NLRP3 inflammasome activation in mouse J774.A1 cells assessed as NLRP3 ubiquitination at 100 nM pretreated for 1 hr followed by nigericin treatment for 1 hr; conditions: time 2.0 hrs
Intestine [6] = assay: Anti-colitis activity against DSS-induced ulcerative colitis mouse model assessed as decrease in caspase-1 level in intestinal tissue at 0.2 to 0.6 mg/kg, ip treated every 72 hrs for 9 days by Western blot analysis; type: functional, organism-based; conditions: dose 0.2-0.6 mg/kg, time 9.0 day; in short: as §2
Colon [7] = assay: Anti-colitis activity against DSS-induced ulcerative colitis mouse model assessed as increase in goblet cells in colon tissue at 0.2 to 0.6 mg/kg, ip treated every 72 hrs for 9 days by H and E staining based analysis; type: functional, organism-based; conditions: dose 0.2-0.6 mg/kg, time 9.0 day
In short: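 Colons were taken on day 9 from 2.5% DSS-fed mice (DSS days 1–7). Dosing was i.p. 0.2 or 0.6 mg kg−1 in 50% PEG300 on days 2, 5, 8. H&E-stained sections imaged at ×20 and scored for inflammatory infiltration, goblet cell depletion and crypt loss.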

Intestine [8] = assay: Anti-colitis activity against DSS-induced ulcerative colitis mouse model assessed as decrease in STAT-5 level in intestinal tissue at 0.2 to 0.6 mg/kg, ip treated every 72 hrs for 9 days by Western blot analysis; type: functional, organism-based; conditions: dose 0.2-0.6 mg/kg, time 9.0 day; in short: as §2
Mus musculus [9] = assay: Anti-colitis activity against DSS-induced ulcerative colitis mouse model assessed as increase in colon length at 0.2 to 0.6 mg/kg, ip treated every 72 hrs for 9 days; type: functional, organism-based; conditions: dose 0.2-0.6 mg/kg, time 9.0 day
In short: (§3)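 Mice given 2.5% DSS water days 1–7, then water to day 9. Dosing: i.p. 0.2 or 0.6 mg kg−1 in 50% PEG300 on days 2, 5, 8. Body weight and fecal occult blood scored daily. Colon length measured after sacrifice on day 9. Mean ± s.e.m.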

Mus musculus [10] = assay: Anti-colitis activity against DSS-induced ulcerative colitis mouse model assessed as decrease in hemafecia at 0.2 to 0.6 mg/kg, ip treated every 72 hrs for 9 days; type: functional, organism-based; conditions: dose 0.2-0.6 mg/kg, time 9.0 day; in short: as §3
[11] = target: NACHT, LRR and PYD domains-containing protein 3 (Mus musculus) (UniProt Q8R4B8); assay: Inhibition of NLRP3 inflammasome activation in mouse BMDM cells assessed as reduction in LPS-stimulated IL-1beta level at 50 to 200 nM pretreated for 1 hr followed by nigericin treatment for 30 mins by ELISA; type: cell-based; conditions: dose 50-200 nM, time 1.5 hrs
In short: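 Bone-marrow macrophages in RPMI 1640/10% FBS/M-CSF. LPS priming at 0.5 μg mL−1 for 3 h, compound 1 h. NLRP3 then triggered by nigericin 10 μM for 0.5 h or imiquimod 900 μM for 2 h. Supernatant IL-1β by ELISA.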

[12] = target: NACHT, LRR and PYD domains-containing protein 3 (Mus musculus) (UniProt Q8R4B8); assay: Inhibition of NLRP3 inflammasome activation in mouse J774.A1 cells assessed as reduction in mature IL-1beta release at 50 to 200 nM pretreated for 1 hr followed by nigericin treatment for 1 hr by Western blot analysis; type: cell-based; conditions: dose 50-200 nM, time 2.0 hrs
In short: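 J774A.1 cells, LPS 1 μg mL−1 for 5 h, compound exposure, nigericin 10 μM 1 h. RIPA lysis with protease inhibitor and BCA quantitation, then SDS-PAGE/PVDF. Blocked 5% milk, primary antibodies overnight at 4 °C, HRP secondaries, ECL detection.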

J774.A1 = assay: Inhibition of STAT5 expression in LPS-treated mouse J774.A1 cells assessed as reduction in STAT5 phosphorylation at 50 to 200 nM treated for 1 hr by Western blot analysis; type: cell-based; conditions: dose 50-200 nM
In short: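 J774A.1 cells pretreated with LPS and compound, lysed in RIPA. pSTAT1, STAT1, pSTAT3, STAT3, pSTAT5 and STAT5 detected by SDS-PAGE western blot with ECL.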

Intestine [13] = assay: Anti-colitis activity against DSS-induced ulcerative colitis mouse model assessed as decrease in STAT-3 level in intestinal tissue at 0.2 to 0.6 mg/kg, ip treated every 72 hrs for 9 days by Western blot analysis; type: functional, organism-based; conditions: dose 0.2-0.6 mg/kg, time 9.0 day; in short: as §2

Sequence of NACHT, LRR and PYD domains-containing protein 3 (Mus musculus) (Q8R4B8 whole entry, the tested form may be a part): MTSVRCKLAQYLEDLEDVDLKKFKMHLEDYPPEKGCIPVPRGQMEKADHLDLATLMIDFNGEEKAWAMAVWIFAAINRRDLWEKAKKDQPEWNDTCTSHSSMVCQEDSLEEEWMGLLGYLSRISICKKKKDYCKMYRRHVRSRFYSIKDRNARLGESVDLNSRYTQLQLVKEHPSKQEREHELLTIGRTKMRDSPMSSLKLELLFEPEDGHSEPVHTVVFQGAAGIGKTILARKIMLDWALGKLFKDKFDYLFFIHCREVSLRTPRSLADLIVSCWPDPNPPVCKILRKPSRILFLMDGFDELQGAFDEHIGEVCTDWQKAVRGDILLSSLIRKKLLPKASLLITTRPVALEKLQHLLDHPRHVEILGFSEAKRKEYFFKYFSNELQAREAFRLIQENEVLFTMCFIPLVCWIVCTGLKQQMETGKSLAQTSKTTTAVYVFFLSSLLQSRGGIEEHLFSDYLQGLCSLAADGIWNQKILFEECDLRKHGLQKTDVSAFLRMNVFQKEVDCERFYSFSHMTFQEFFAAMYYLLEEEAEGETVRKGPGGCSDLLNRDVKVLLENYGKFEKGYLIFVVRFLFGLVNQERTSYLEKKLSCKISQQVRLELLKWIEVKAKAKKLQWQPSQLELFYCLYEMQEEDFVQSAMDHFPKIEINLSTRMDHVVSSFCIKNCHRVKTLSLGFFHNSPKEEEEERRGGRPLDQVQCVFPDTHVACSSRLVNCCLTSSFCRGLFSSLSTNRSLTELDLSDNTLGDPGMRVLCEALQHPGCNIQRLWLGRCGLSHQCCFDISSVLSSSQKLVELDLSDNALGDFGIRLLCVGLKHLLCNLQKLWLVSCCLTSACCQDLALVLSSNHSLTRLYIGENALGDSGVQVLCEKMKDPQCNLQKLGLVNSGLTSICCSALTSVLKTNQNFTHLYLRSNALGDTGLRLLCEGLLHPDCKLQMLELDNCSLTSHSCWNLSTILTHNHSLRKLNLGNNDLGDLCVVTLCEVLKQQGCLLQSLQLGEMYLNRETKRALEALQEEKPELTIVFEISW

inhibition [1]: Active | inhibition [5]: Active | inhibition [11]: Active | inhibition [12]: Active
SMILES: Cc1cc(/C=C/C(=O)c2ccc(C(=O)N[C@@H](Cc3ccccc3)C(=O)N[C@@H](CC(C)C)B(O)O)cc2)cc(C)c1O
Activity (Colon [2]): inactive | Activity (Intestine [3]): Active | Activity (Colon [4]): inactive | Activity (Intestine [6]): Active | Activity (Colon [7]): Active | Activity (Intestine [8]): Active | Activity (Mus musculus [9]): Active | Activity (Mus musculus [10]): Active | inhibition (J774.A1): Active | Activity (Intestine [13]): inactive
